Test results from PubChem BioAssay.
Calls of active or inactive are those of the source.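 How the source made its calls, unless noted: active means viability at or under a set limit in both replicates, limit being median viability minus 3 SD (cut at about 48% in these data, passing the limit was not always enough); inconclusive means at or under the limit in just one replicate; inactive means at or above the limit in both replicates.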

Columns and labels:
[1] = reducers of endogenous Her2 protein level, primary screen, SKBR3 breast tumor cells, AlphaScreen, ATP viability (AID 461;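 active means Her2 level under about 52% in both replicate screens, with viability over 70% of control, limit read from the data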;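 on Her2 level: lower value means less Her2 protein in the cells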;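 on viability: percent of carrier control wells set as 100% viability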); conditions: 18-24 h, measured here: SKBR3 viability, ATP luminescence, at 10 µM
[2] = target: Receptor tyrosine-protein kinase erbB-2 (Homo sapiens) (UniProt P04626); experiment: as above; conditions: 18-24 h, at 10 µM, stronger effect = lower value
[3] = SK-BR-3 cell growth inhibitors, pilot screen, 24 h, human (AID 572;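 active means viability at or below 10% of carrier control in both of two separate runs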;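 further: compound exposure lasted between 18 and 24 h rather than exactly 24 h; 100% = carrier-treated control wells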); conditions: SK-BR-3 viability, CellTiter-Glo luminescence, at 10 µM, stronger effect = lower value
[4] = HUVEC growth inhibition – cell-based, human, primary screen (AID 575;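 active means viability at or below 30% in both replicate assays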;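 further: 100% = median of untreated cell wells with 0.1% DMSO on each plate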); conditions: HUVEC proliferation, CellTiter-Glo luminescence, 72 h; at 10 µM; stronger effect = lower value
In short: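 Test system – primary HUVEC, no more than 12 passages · Dosing – one dose, 10 µM final, 0.1% DMSO · Times – 72 h treatment at 37 °C · Measured by – ATP-based CellTiter-Glo luminescent read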

[5] = growth inhibitors of H69AR lung tumor, primary screen, human, duplicate replicates (AID 580); conditions: H69AR lung tumor cells viability, ATP luminescence, 72 h; at 10 µM; stronger effect = lower value;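 further: 100% = mean luminescence of untreated wells and 0% = no signal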
[6] = reversal of MRP1-mediated doxorubicin resistance, pilot screen, H69AR cells, doxorubicin co-treatment (AID 601;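 active means viability loss from added drug above about 55%, and viability with drug at most 40%, in both replicates, limit read from the data, passing the limit was not always enough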); conditions: CellTiter-Glo, 72 h, at 10 µM; for differential viability (reversal): stronger effect = higher value
[7] = 384-well plate pilot, post-Golgi transport modulator project, inhibition of yeast transport mutant growth (AID 636; in the data active means inhibition above about 31%); conditions: absorbance 615 nm, about 18 h, stronger effect = higher value
[8] = growth suppression of yeast trafficking mutant, preliminary HTS, modulators of trafficking downstream of Golgi apparatus project, 1536-format plate, OD 615 nm (AID 637; in the data active means inhibition above about 30%); conditions: yeast transport mutant growth, absorbance 615 nm, 18 h; stronger effect = higher value
[9] = H69AR cells + 2 uM doxorubicin, measured here: viability with 2 uM doxorubicin, stronger effect = lower value
[10] = H69AR cells, compound alone cytotoxicity

Chain of Receptor tyrosine-protein kinase erbB-2 (Homo sapiens) (P04626 whole entry, looked up): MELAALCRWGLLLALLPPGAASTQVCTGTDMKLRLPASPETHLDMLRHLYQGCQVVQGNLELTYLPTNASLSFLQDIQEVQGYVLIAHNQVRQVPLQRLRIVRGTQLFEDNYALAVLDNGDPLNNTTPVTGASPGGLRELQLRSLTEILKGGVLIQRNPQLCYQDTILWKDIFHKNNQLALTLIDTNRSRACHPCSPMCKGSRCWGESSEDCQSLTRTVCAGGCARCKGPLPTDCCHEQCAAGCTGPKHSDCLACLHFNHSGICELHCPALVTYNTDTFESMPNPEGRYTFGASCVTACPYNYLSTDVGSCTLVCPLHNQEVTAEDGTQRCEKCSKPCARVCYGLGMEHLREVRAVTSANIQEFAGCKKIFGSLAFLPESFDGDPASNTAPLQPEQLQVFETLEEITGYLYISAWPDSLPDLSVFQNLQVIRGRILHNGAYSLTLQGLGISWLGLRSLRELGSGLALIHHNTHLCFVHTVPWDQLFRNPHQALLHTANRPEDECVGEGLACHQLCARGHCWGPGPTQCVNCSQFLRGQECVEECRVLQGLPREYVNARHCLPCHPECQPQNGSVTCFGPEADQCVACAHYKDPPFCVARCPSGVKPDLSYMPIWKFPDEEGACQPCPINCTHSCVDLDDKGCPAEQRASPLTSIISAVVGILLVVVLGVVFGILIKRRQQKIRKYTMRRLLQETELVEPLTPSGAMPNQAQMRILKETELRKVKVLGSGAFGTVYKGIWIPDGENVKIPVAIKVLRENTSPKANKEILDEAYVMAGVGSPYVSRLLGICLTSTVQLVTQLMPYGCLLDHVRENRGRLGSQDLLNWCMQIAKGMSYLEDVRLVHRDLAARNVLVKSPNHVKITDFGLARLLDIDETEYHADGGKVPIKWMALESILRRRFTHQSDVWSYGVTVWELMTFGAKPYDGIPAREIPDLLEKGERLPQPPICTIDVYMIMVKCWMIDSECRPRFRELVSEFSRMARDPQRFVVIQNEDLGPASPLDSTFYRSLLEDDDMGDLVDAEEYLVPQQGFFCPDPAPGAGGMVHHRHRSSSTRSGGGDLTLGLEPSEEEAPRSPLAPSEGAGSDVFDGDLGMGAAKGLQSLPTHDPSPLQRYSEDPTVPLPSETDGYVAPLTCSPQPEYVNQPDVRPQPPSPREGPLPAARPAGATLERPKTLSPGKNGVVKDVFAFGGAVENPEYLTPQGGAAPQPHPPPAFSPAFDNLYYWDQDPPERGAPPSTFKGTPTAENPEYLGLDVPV

Row | SMILES | viability [1] [%] | Her2 level [2] | viability [3] | viability [4] | viability [5] | differential viability (reversal) ([6]; H69AR cells + 2 uM doxorubicin) | viability [6, 9] [%] | viability [6, 10] [%] | inhibition [7] | inhibition [8]
1 | Cc1nc2sc(C#N)c(N)c2c2c1CCCC2 | 95.5 | 78.5% (inactive) | 95.5% (inactive) | 85.7% (inactive) | 102% (inactive) | -6% (inactive) | 108 | 102 | -1.97% (inactive) | 4.36% (inactive)
2 | Cn1nc(C(=O)Nc2cccc(C(F)(F)F)c2)ccc1=O | 95.5 | 92% (inactive) | 95.5% (inactive) | 107% (inactive) | 91.5% (inactive) | 6.87% (inactive) | 84.7 | 91.5 | -3.29% (inactive) | 1.45% (inactive)
3 | COCCn1c(SCc2csc(-c3ccccc3)n2)nc2ccccc21 | 94 | 98.5% (inactive) | 94% (inactive) | 71.5% (inactive) | 88.5% (inactive) | -2.99% (inactive) | 91.5 | 88.5 | 1.3% (inactive) | -8.03% (inactive)
4 | CCOc1cc(N2CCOCC2)c(OCC)cc1NC(=O)COC(=O)CCc1c[nH]c2ccccc12 | 97.5 | 98.5% (inactive) | 97.5% (inactive) | 105% (inactive) | 99.4% (inactive) | 4.66% (inactive) | 94.8 | 99.4 | -8.38% (inactive) | -8.83% (inactive)
5 | Cc1noc(C)c1COC(=O)c1ccccc1Oc1ccccc1 | 91 | 106% (inactive) | 91% (inactive) | 79.1% (inactive) | 96.5% (inactive) | 26.8% (inactive) | 69.8 | 96.5 | -3.25% (inactive) | -5.56% (inactive)
6 | COc1ccc(C2=Nn3c(nnc3-c3ccccc3)SC2)cc1OC | 124 | 101% (inactive) | 124% (inactive) | 78.1% (inactive) | 81.7% (inactive) | 2.4% (inactive) | 79.3 | 81.7 | -4.47% (inactive) | 5.65% (inactive)
7 | COC(=O)N1CC(c2ccccc2)CC1=O (stereo not given) | 96.5 | 81.5% (inactive) | 96.5% (inactive) | 101% (inactive) | 100% (inactive) | 15.1% (inactive) | 85 | 100 | -9.04% (inactive) | -6.51% (inactive)
8 | COC(=O)CSc1nc(C)c(C(C)=O)cc1C#N | 92 | 90.5% (inactive) | 92% (inactive) | 111% (inactive) | 90.1% (inactive) | 9.68% (inactive) | 80.4 | 90.1 | -0.93% (inactive) | -0.65% (inactive)
9 | CCN(CCO)C1CC(=O)N(c2ccccc2C)C1=O (stereo not given) | 95 | 93.5% (inactive) | 95% (inactive) | 105% (inactive) | 101% (inactive) | 24.2% (inactive) | 76.7 | 101 | -9.46% (inactive) | -2% (inactive)
10 | O=C(N1CCN(Cc2ccccc2)CC1)C12CC3CC(CC(C3)C1)C2 | 83 | 98% (inactive) | 83% (inactive) | 80.4% (inactive) | 83.4% (inactive) | -5.52% (inactive) | 88.9 | 83.4 | -5.54% (inactive) | -0.67% (inactive)
11 | CCOc1ccc(C(=O)OCc2nnc(-c3cccs3)o2)cc1OC | 106 | 96% (inactive) | 106% (inactive) | 116% (inactive) | 99.9% (inactive) | 25.9% (inactive) | 74 | 99.9 | -3.12% (inactive) | 2.38% (inactive)
12 | O=C(NCCC1=CCCCC1)C1CCN(C(=O)Nc2ccccc2)CC1 | 106 | 128% (inactive) | 106% (inactive) | 91.3% (inactive) | 101% (inactive) | 5.69% (inactive) | 95.7 | 101 | -2.21% (inactive) | -2.33% (inactive)
13 | CCOC(=O)c1ccc(Oc2cc(C)nc(SC)n2)cc1 | 88.5 | 99% (inactive) | 88.5% (inactive) | 36.8% (inactive) | 16.5% (active) | -52% (inactive) | 68.5 | 16.5 | -5.54% (inactive) | 2.3% (inactive)
14 | CCCn1cnc2c(c1=O)c1nc3ccccc3nc1n2Cc1ccccc1OC | 99 | 97% (inactive) | 99% (inactive) | 91.9% (inactive) | 86.4% (inactive) | -1.82% (inactive) | 88.2 | 86.4 | -7.11% (inactive) | -2.22% (inactive)
15 | C=CCn1c(SCC(=O)c2ccc(OC)cc2)nnc1C(C)NC(=O)c1cccs1 (stereo not given) | 102 | 88.5% (inactive) | 102% (inactive) | 90.9% (inactive) | 87% (inactive) | -5.4% (inactive) | 92.4 | 87 | -0.26% (inactive) | 7.67% (inactive)
16 | CCC(C)(C)n1nnnc1C(c1cc2cc(OC)ccc2[nH]c1=O)N1CCc2ccccc21 (stereo not given) | 97 | 78% (inactive) | 97% (inactive) | 67% (inactive) | 68% (inactive) | -0.155% (inactive) | 68.1 | 68 | -3.6% (inactive) | -4.59% (inactive)

Row | SMILES | viability [1] [%] | Her2 level [2] | viability [3] | viability [4] | viability [5] | differential viability (reversal) ([6]; H69AR cells + 2 uM doxorubicin) | viability [6, 9] [%] | viability [6, 10] [%] | inhibition [7] | inhibition [8]
17 | CCc1ccccc1NC(=O)CSc1nc2n[nH]c(C)c2c(=N)n1-c1ccc(OC)cc1 | 98.5 | 77.5% (inactive) | 98.5% (inactive) | 66.4% (inactive) | 80% (inactive) | -2.23% (inactive) | 82.3 | 80 | -5.92% (inactive) | 6.51% (inactive)
18 | Nc1cc(-c2ccc(Br)cc2)nn1S(=O)(=O)c1ccccc1 | 90 | 108% (inactive) | 90% (inactive) | 74.2% (inactive) | 88% (inactive) | 0.535% (inactive) | 87.5 | 88 | 0.26% (inactive) | 3.67% (inactive)
19 | CCOC(=O)/N=C(/NC(=O)Nc1ccc(C(=O)OCC)cc1)OC | 99.5 | 75.5% (inactive) | 99.5% (inactive) | 83.7% (inactive) | 96.5% (inactive) | 14.8% (inactive) | 81.8 | 96.5 | -5.54% (inactive) | 5.4% (inactive)
20 | CC(=O)Nc1ccc(OC(=O)c2cccnc2)cc1 | 111 | 116% (inactive) | 111% (inactive) | 116% (inactive) | 99.9% (inactive) | 15.1% (inactive) | 84.9 | 99.9 | -7.57% (inactive) | -3.17% (inactive)
21 | O=C(C1CCCN(S(=O)(=O)c2ccc(Br)s2)C1)N1CCCCCC1 (stereo not given) | 83.5 | 95% (inactive) | 83.5% (inactive) | 98.4% (inactive) | 98.1% (inactive) | 9.84% (inactive) | 88.2 | 98.1 | -3.16% (inactive) | -3.5% (inactive)
22 | CC(=O)Nc1sc2c(c1CN1CCN(c3ccccn3)CC1)CCCC2 | 66 | 85.5% (inactive) | 66% (inactive) | 96% (inactive) | 95.4% (inactive) | 12% (inactive) | 83.3 | 95.4 | -2.53% (inactive) | -10.5% (inactive)
23 | O=C(COC(=O)c1ccc(Br)o1)Nc1ccc(S(=O)(=O)N2CCCC2)cc1 | 80 | 74.5% (inactive) | 80% (inactive) | 102% (inactive) | 95.6% (inactive) | 13.3% (inactive) | 82.3 | 95.6 | -6.35% (inactive) | -1% (inactive)
24 | Cc1ccc(Cn2c(C(=O)NCCCN3CCOCC3)cc3sccc32)cc1 | 84.5 | 76.5% (inactive) | 84.5% (inactive) | 63.6% (inactive) | 77.6% (inactive) | -3.47% (inactive) | 81.1 | 77.6 | -3.16% (inactive) | -1.27% (inactive)
25 | CCCCNc1cc(C)oc(=O)c1C(C)=O | 94.5 | 107% (inactive) | 94.5% (inactive) | 105% (inactive) | 97.9% (inactive) | 7% (inactive) | 90.9 | 97.9 | -4.86% (inactive) | 3.28% (inactive)
26 | Cc1ccc(-c2nnn(CC(=O)N(Cc3ccco3)C(C(=O)NC(C)(C)C)c3cccs3)n2)o1 (stereo not given) | 119 | 81% (inactive) | 119% (inactive) | 89.1% (inactive) | 95.9% (inactive) | 6.13% (inactive) | 89.8 | 95.9 | 0.4% (inactive) | -4.1% (inactive)
27 | CCOc1ccc(C2C=C(c3ccc(F)cc3)Nc3ncnn32)cc1 (stereo not given) | 91.5 | 87% (inactive) | 91.5% (inactive) | 81.2% (inactive) | 82.2% (inactive) | 3.07% (inactive) | 79.1 | 82.2 | -4.42% (inactive) | 9.34% (inactive)
28 | CCOc1ccccc1C1CC(=O)NC(SCC)=C1C#N (stereo not given) | 85.5 | 89% (inactive) | 85.5% (inactive) | 109% (inactive) | 97% (inactive) | 7.42% (inactive) | 89.6 | 97 | -6.08% (inactive) | -2.17% (inactive)
29 | CN1C(=O)CC(C(=O)Nc2ccc(F)cc2)SC1=Nc1ccc2c(c1)OCO2 (stereo not given) | 88 | 73% (inactive) | 88% (inactive) | 95% (inactive) | 82.5% (inactive) | 2.84% (inactive) | 79.6 | 82.5 | -7.16% (inactive) | 0.83% (inactive)
30 | CCCC1(C(=O)OCC)NC(c2ccc(N(C)C)cc2)C2C(=O)N(c3ccc(F)cc3)C(=O)C21 (stereo not given) | 90 | 97% (inactive) | 90% (inactive) | 104% (inactive) | 112% (inactive) | 13.8% (inactive) | 98.2 | 112 | 0% (inactive) | -2.67% (inactive)
31 | CCCCCC(=O)N1CC2(CC)CN(C(=O)CCCCC)CC(CC)(C1)C2=O | 89 | 124% (inactive) | 89% (inactive) | 91.7% (inactive) | 83.3% (inactive) | -6.35% (inactive) | 89.7 | 83.3 | 0.51% (inactive) | -7.33% (inactive)
